Data on eleven compounds can be found in PMC5976253 (Journal of medicinal chemistry, 2018).

Molecules are shown by their SMILES. “Also recorded” adds a separate entry of the source.

For data set [1], the target named is T1, rat UT-B (Rattus norvegicus, UniProt P97689).
T1 sequence (P97689 1-384): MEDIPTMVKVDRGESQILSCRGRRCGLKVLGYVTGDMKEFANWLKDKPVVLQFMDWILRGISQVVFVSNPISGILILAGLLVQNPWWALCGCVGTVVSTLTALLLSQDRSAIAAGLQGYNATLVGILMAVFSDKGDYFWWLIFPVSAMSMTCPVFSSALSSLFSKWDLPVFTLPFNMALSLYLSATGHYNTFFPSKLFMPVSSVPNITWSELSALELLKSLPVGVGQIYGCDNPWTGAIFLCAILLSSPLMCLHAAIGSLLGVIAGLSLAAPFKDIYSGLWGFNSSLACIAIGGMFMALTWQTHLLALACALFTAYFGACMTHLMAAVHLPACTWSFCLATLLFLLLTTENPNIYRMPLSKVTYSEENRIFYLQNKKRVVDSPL
As to the kind of experiment: UT-B inhibition, erythrocyte lysis assay. The data set is classed as cell-based. The procedure, abridged: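 Rat whole blood was diluted to ~1.5% hematocrit in PBS with 1.25 M acetamide and 5 mM glucose, then incubated 15 min with test compound. Suspension was added rapidly to wells and mixed vigorously, and lysis was read as absorbance at 710 nm. Controls were isosmolar buffer (nonlysed) and 0.7 mM phloretin (lysed), with % lysis normalized between them; mean ± SEM, n = 3.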

A short description of data set [2]: Rat pharmacokinetics. The conditions noted are these: 4 mg/kg intravenous. The data set is classed as in vivo. The procedure, abridged:
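Tail-vein blood was taken at 15, 30, 60, 120 and 180 min, serum separated, and urine collected in metabolic cages for 3 h; samples were stored at −20 °C. LC/MS (ESI positive) quantified compound against standards spiked into control rat urine and plasma.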

Data set [3] has as its system rats. As to the kind of experiment: Diuretic studies in rats. The class given is in vivo. The conditions noted are these: rat, 4 mg/kg intravenous, compared with pretreatment. The procedure, abridged:
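Male Wistar rats (250–300 g), acclimated individually in metabolic cages for 3 days (6 h/day), with food and water ad libitum. Spontaneously voided urine was collected for 3 h. Test compound or vehicle was then given IV via catheter at 4 mg/kg in saline with 20% dimethylacetamide and 1.28 mg/mL NaOH, and urine was collected for a further 3 h. Read-outs were volume and freezing-point osmolality; mean ± SEM, n = 4; paired t-test versus −3 to 0 h.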

Data set [4] concerns the target T2, rat UT-A1 (Rattus norvegicus, UniProt Q62668).
T2 sequence (Q62668 1-929): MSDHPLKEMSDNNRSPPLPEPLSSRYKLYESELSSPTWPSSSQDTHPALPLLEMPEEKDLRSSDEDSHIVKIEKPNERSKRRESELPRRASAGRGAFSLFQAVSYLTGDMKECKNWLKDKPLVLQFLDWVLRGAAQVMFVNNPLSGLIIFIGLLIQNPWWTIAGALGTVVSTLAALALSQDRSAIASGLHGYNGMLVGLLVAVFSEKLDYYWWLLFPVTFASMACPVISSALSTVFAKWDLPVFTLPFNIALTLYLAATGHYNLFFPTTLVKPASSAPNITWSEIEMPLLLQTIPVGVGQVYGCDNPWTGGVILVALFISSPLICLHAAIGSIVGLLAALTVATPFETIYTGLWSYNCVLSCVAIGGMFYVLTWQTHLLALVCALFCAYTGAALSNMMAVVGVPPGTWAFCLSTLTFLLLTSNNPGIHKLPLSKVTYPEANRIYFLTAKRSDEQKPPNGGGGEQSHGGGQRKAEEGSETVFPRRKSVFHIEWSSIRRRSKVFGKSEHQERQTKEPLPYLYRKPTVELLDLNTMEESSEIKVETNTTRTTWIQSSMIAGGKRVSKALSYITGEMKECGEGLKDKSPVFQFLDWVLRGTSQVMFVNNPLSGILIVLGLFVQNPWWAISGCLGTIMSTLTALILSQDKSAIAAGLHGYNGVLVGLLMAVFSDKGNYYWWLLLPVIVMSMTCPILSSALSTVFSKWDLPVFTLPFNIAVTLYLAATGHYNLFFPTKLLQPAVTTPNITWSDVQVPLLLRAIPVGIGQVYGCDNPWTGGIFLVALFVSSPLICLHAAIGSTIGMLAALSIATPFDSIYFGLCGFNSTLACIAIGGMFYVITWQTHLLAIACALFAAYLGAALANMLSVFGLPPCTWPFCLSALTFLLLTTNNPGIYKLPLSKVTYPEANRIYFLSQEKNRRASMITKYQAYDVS
The data set is classed as cell-based. The method in brief:
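MDCK cells co-expressing rat UT-A1, AQP1 and YFP were used, selecting a clone with bright YFP and relatively low AQP1. Urea transport was read by plate-reader fluorescence, referenced to DMSO (0%) and phloretin (100%). Concentration–inhibition data are mean ± SEM, n = 3. For reversibility, cells were preincubated with 0.5 µM compound and PBS-washed before assay. For kinetics, 0.5 µM was added at varied times before assay. Urea gradients were 200, 400 and 800 mM.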

Regarding `COc1ccc(Cl)cc1S(=O)(=O)Nc1ccc(Oc2nc3ccccc3n3cnnc23)cc1` [8aa, N-(4-([1,2,4]Triazolo[4,3-a]quinoxalin-4-yloxy)-phenyl)-5-chloro-2-methoxybenzenesulfonamide], in data set [1], the “UT-B inhibition (in words)” value is listed as “modest activity”.

As for `CC(=O)Nc1ccc(-c2noc(C3CCCN(C(=O)c4ccccc4F)C3)n2)cc1` (stereo not shown) [compound 1], the “UT-B inhibition (in words)” value in data set [1] is “little UT-B inhibition”.

As for `COc1ccc(-c2cccc(-c3ccn(Cc4csc(C)n4)n3)c2)nn1` [compound 2], the “UT-B inhibition (in words)” value in data set [1] is listed as “little UT-B inhibition”.

`CCCc1nnc2c(Oc3ccc(NS(=O)(=O)c4cc(Cl)ccc4OC)cc3)nc3cc(F)c(F)cc3n12` [8bl]: the serum concentration entry in data set [2] (for 3 h) is “greater than 2 µM”. In data set [2] (urine collected for 3 h), the urine concentration was 6 to 8 µM. In data set [3], the “3 h urine volume” value is “marked diuresis; also recorded: significantly increased” and the urine osmolality entry is “reduced urinary osmolality”.

As for `COc1ccc(Cl)c(S(=O)(=O)Nc2ccc(Nc3nc4ccccc4n4cnnc34)cc2)c1` [8am], the “UT-A1 inhibition (in words)” value in data set [4] is “inactive”.

On to `COc1ccc(Cl)cc1S(=O)(=O)Nc1ccc(Oc2nc3cc(Cl)c(Cl)cc3n3cnnc23)cc1` [8bi], for which, in data set [4], the “UT-A1 inhibition (in words)” value was “inactive”.

With `COC(=O)c1sc2nc3c(cc2c1N)CN(Cc1ccccc1)CC3` [compound 4], the “UT-A1 inhibition (in words)” value in data set [4] was “low potency”.

With `COc1ccc(Cl)cc1S(=O)(=O)Nc1ccc(Oc2nc3ccccc3n3c(C)nnc23)cc1` [8an], in data set [4], the “UT-A1 inhibition (in words)” value was “inactive”.

Consider `CCCc1nnc2c(Oc3ccc(NS(=O)(=O)c4cc(Cl)ccc4OC)cc3)nc3ccccc3n12` [8ay], for which the “Reversibility of UT-A1 inhibition” value in data set [4] (0.5 µM for 15 min followed by washing) is “fully reversed”. Besides, in data set [4] (after addition of 0.5 µM compound), the “half-time for UT-A1 inhibition” value was ~ 2 min. Further, in data set [4] (urea 200, 400 and 800 mM), the “IC50 for UT-A1 at different urea concentration gradients (inhibition mechanism)” value is “similar”.

On to `O=C(Nc1ccon1)c1cc(-c2ccccc2)nc2ccccc12` [compound 3], for which the “UT-B inhibition (in words)” value in data set [1] is recorded as “little UT-B inhibition”.

For `COc1ccc(Cl)c(S(=O)(=O)Nc2ccc(Oc3nc4ccccc4n4cnnc34)cc2)c1` [8ag], the “UT-A1 inhibition (in words)” value in data set [4] is “inactive”.
